Laboratory results taken from ChEMBL document CHEMBL1145345, “Galactosyl derivatives of L-arginine and D-arginine: synthesis, stability, cell permeation, and nitric oxide production in pituitary GH3 cells” (J Med Chem, 2006).
The source made the active and inactive calls. The calls are words filed in the database; no cut-off is given here.

Legend:
Format in all cases: functional, cell-based
AEC = assay: Increase in DAF2 monitored NO production in BAEC at 10 mM after 30 mins; settings: Bos taurus
Method in brief: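 Bovine aortic endothelial cells grown in DMEM/10% FBS, exposed to 10 mM compound in normal Krebs solution (pH 7.4) for 30 min at 37 °C. Then loaded with 10 µM DAF-2DA for 30 min, fixed with 4% paraformaldehyde for 5 min, and imaged by fluorescence microscopy (ex/em 495/515 nm). Output is % of Krebs-only control fluorescence.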

GH3 [1] = assay: Area under DAF2 monitored nitrite production in GH3 cells-incubation period curve
GH3 [2] = assay: Increase in DAF2 monitored NO production in GH3 cells at 30 mins
Method in brief: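 GH3 cells in F10 with 10% FBS and 15% horse serum, treated 30 min at 37 °C with 3, 10 or 30 mM compound in normal Krebs (pH 7.4). Loaded with 10 µM DAF-2DA for 30 min, fixed in 4% paraformaldehyde, and fluorescence read by densitometry at 495/515 nm. Reported as % of Krebs-only control; mean ± S.E. of three values from three sessions.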

GH3 [3] = assay: Increase in DAF2 monitored nitrite production in GH3 cells at 30 mins

Row | Structure (SMILES) | Activity (AEC) | AUC (GH3 [1]) | Activity (GH3 [2]) | Activity (GH3 [3])
1 | N=C(N)NCCC[C@H](N)C(=O)O | Active | 1390 ng·h/mL | – | –
2 | NC(N)=NCCC[C@H](N)C(=O)OC[C@H]1O[C@H](O)[C@H](O)[C@@H](O)[C@H]1O | Active | – | Active | Active
3 | NC(N)=NCCC[C@@H](N)C(=O)OC[C@H]1O[C@H](O)[C@H](O)[C@@H](O)[C@H]1O | Active | 7500 ng·h/mL | – | –
4 | N=C(N)NCCC[C@@H](N)C(=O)O | Active | 2470 ng·h/mL | – | –
